From publication PMC10807744 (Journal of agricultural and food chemistry, 2023)

Key:
mAb-19F2 [1] = assay: ic-ELISA; type: binding, BALB/c mice; details: mAb-19F2, relative to buprofezin = 100%
mAb-19F2 [2] = assay: colloidal gold immunochromatographic assay; type: binding, BALB/c mice
Procedure, shortened: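 Colloidal gold strips were striped with […]. Tea was soaked 30 min in 50 mL boiling water, adjusted to pH 6-7, and 100 µL applied. Spikes were 2.5, 5 and 10 mg/kg. LOD was read by eye as test-line disappearance, and LOQ as IC20.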

| SMILES | Cross-reactivity (mAb-19F2 [1]) | further results |
| --- | --- | --- |
| CCCC/C=N/N(Cc1ccc(Cl)nc1)/C(N)=N/[N+](=O)[O-] [Guadipyr] | <0.18% |  |
| O=C(NC(=O)c1c(F)cccc1F)Nc1cc(Cl)c(OC(F)(F)C(F)C(F)(F)F)cc1Cl (centres unmarked) [Lufenuron] | <0.18% |  |
| O=C(NC(=O)c1c(F)cccc1F)Nc1ccc(Cl)cc1 [Diflubenzuron] | <0.18% |  |
| CC(COc1ccc(Oc2ccccc2)cc1)Oc1ccccn1 (centres unmarked) [Pyriproxyfen] | <0.18% |  |
| CN1COCN(Cc2cnc(Cl)s2)/C1=N\[N+](=O)[O-] [Thiamethoxam] | <0.18% |  |
| CN/C(=N\[N+](=O)[O-])NCc1cnc(Cl)s1 [Clothianidin] | <0.18% |  |
| CN/C(=N/CC1CCOC1)N[N+](=O)[O-] (centres unmarked) [Dinotefuran] | <0.18% |  |
| CC(c1ccc(C(F)(F)F)nc1)S(C)(=O)=NC#N (centres unmarked) [Sulfoxaflor] | <0.18% |  |
| CCCOC1CC(C)C([N+](=O)[O-])=C2N(Cc3ccc(Cl)nc3)CCN21 (centres unmarked) [Paichongding(IPP)] | <0.18% |  |
| O=C(NC(=O)c1c(F)cccc1F)Nc1cc(Cl)c(Oc2ncc(C(F)(F)F)cc2Cl)c(Cl)c1 [Chlorfluazuron] | <0.18% |  |
| O=[N+]([O-])/N=C1\NCCN1Cc1cnc(Cl)s1 [Imidaclothiz] | <0.18% |  |
| CCOC(=O)NCCOc1ccc(Oc2ccccc2)cc1 [Fenoxycarb] | <0.18% |  |
| O=C(NC(=O)c1ccccc1Cl)Nc1ccc(Cl)cc1 [Chlorbenzuron] | <0.18% |  |
| C/C(=N\C#N)N(C)Cc1ccc(Cl)nc1 [Acetamiprid] | <0.18% |  |
| Nc1nc(N)nc(NC2CC2)n1 [Cyromazine] | <0.18% |  |
| CC(C)(C)N(NC(=O)c1ccccc1)C(=O)c1ccccc1 [1,2-dibenzoyl-1-(t-butyl)hydrazine] | <0.18% |  |
| O=C1C=C(N(Cc2ccc(Cl)nc2)CC(F)F)CO1 [Flupyradifurone] | <0.18% |  |
| CC(C)N1C(=O)N(c2ccccc2)CS/C1=N\C(C)(C)C [Buprofezin] | 100% | limit of quantitation (LOQ, IC20) (mAb-19F2 [2]; GICA, abstract): 0.0168 µg/mL; IC50 of the test strip (mAb-19F2 [2]; T/C values, buprofezin standard in 0.01 M PBS): 0.2312 µg/mL; detection limit (LOD) (mAb-19F2 [2]; complete disappearance of test line visible to the naked eye): 500 ng/mL |
| CCc1ccc(C(=O)NN(C(=O)c2cc(C)cc(C)c2)C(C)(C)C)cc1 [Tebufenozide] | <0.18% |  |
| CCN(Cc1ccc(Cl)nc1)/C(=C/[N+](=O)[O-])NC [Nitenpyram] | <0.18% |  |
| N#CCNC(=O)c1cnccc1C(F)(F)F [Flonicamid] | <0.18% |  |
| Cc1cc(C)cc(C(=O)N(NC(=O)c2ccc3c(c2C)CCCO3)C(C)(C)C)c1 [Chromafenozide] | <0.18% |  |
| O=C(NC(=O)c1c(F)cccc1F)Nc1cc(Cl)c(OC(F)(F)C(F)F)c(Cl)c1 [Hexaflumuron] | <0.18% |  |
| N#CN=C1SCCN1Cc1ccc(Cl)nc1 [(E)-Thiacloprid] | <0.18% |  |
| FC(F)(F)c1ccc(OCCCOc2c(Cl)cc(OCC=C(Cl)Cl)cc2Cl)nc1 [Pyrldalyl] | <0.18% |  |
| O=C(NC(=O)c1ccccc1Cl)Nc1ccc(OC(F)(F)F)cc1 [Triflumuron] | <0.18% |  |
